Reference: PMC3124385 (Clinical pharmacology and therapeutics, 2011)
Like-named read-outs stand apart in the source and are kept apart here. Starred links: 1 amine or outer side, 2 acyl side, 3 side chain; linkers in the order of their positions; H or OH if unused. Positions of bridges follow the written chain, without caps; N, C: chain ends. Non-standard residues stand in square brackets, D forms with d. Residues, ends and D or L forms follow the SMILES beside them. *: point of attachment. pTerphenylCO(4''-OnC5H11) = CCCCCOc1ccc(-c2ccc(-c3ccc(C(=O)*)cc3)cc2)cc1; Orn(4R-OH,5R-OH) = O=C([C@H](C[C@@H](O)[C@@H](O)N[*:3])N[*:1])[*:2]; hTyr(3S-OH,4S-OH) = N[C@H](C(=O)O)[C@H](O)[C@@H](O)c1ccc(O)cc1; Pro(3S-OH,4S-Me) = C[C@H]1CN[C@H](C(=O)O)[C@H]1O; Hyp = O=C(O)[C@@H]1C[C@@H](O)CN1

What was measured:
[1] = ref [10], cited from earlier work
[2] = ref [12], cited from earlier work
[3] = type: in vivo, human; settings: for C24 LD, trough (24 h) concentration after the loading dose / Cmax LD, maximum concentration after loading dose: after 3 mg/kg IV loading dose, day 1, plasma LC-MS/MS
Procedure, shortened: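 IV infusion over 60 min (≤1.1 mg/min): 3 mg/kg loading dose day 1, then 1.5 mg/kg daily up to day 5. Infants got a 20% alcohol-based form and neonates an alcohol-free water-for-injection form. Venous plasma drawn day 1 (predose, end-infusion, 20–24 h) and days 3–5 (predose to 18–24 h), kept at −80°C, assayed by LC-MS/MS (0.05–20.0 μg/ml). Noncompartmental analysis of doses 3–5; AUC by linear trapezoidal rule; CL = dose/AUC.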

[4] = Safety: adverse events and clinical laboratory tests in infants and neonates; type: in vivo, human
[5] = system: cytochrome P450 enzymatic system; settings: ref [10]; cited from earlier work

SMILES: CCCCCOc1ccc(-c2ccc(-c3ccc(C(=O)N[C@H]4C[C@@H](O)[C@@H](O)NC(=O)[C@@H]5[C@@H](O)[C@@H](C)CN5C(=O)[C@H]([C@@H](C)O)NC(=O)[C@H]([C@H](O)[C@@H](O)c5ccc(O)cc5)NC(=O)[C@@H]5C[C@@H](O)CN5C(=O)[C@H]([C@@H](C)O)NC4=O)cc3)cc2)cc1 [anidulafungin, Anidulafungin] ({pTerphenylCO(4''-OnC5H11)}-[Orn(4R-OH,5R-OH)]T[Hyp][hTyr(3S-OH,4S-OH)]T[Pro(3S-OH,4S-Me)]; lactam 1-C)
- hepatic metabolism [1, 11]: lacks significant hepatic metabolism
- degradation in the blood [1]: undergoes chemical degradation in the blood
- renal clearance [1]: not renally cleared
- AUCss of older children and adults ([2]; older children (1.5 mg/kg/day) and adults (100 mg/day)): 100000 ng·h/mL
- half life in other pediatric patients ([2]; other pediatric patients): 20 to 24 h
- drug accumulation after multiple anidulafungin doses ([3]; comparing trough concentrations after the loading dose and those obtained after multiple doses): not apparent
- Cmax ([3]; human, plasma, iv, 1.5 mg/kg): 4200 ng/mL
- Cmax ([3]; human, plasma, iv, 3 mg/kg): 5000 ng/mL
- level at 24 h ([3]; human, plasma, iv, 3 mg/kg): 2100 ng/mL
- trend in weight-adjusted clearance (CLss) with changes in postmenstrual age ([3]; scatter plot, Figure 3, neonates and infants): No trend was observed
- C24 LD, trough (24 h) concentration after the loading dose ([3]; subject 4, neonate): 2.1 µg/mL
- Cmax LD, maximum concentration after loading dose ([3]; subject 4, neonate): 4000 ng/mL
- C24 LD, trough (24 h) concentration after the loading dose ([3]; subject 6, neonate): 3.2 µg/mL
- Cmax LD, maximum concentration after loading dose ([3]; subject 6, neonate): 5900 ng/mL
- C24 LD, trough (24 h) concentration after the loading dose ([3]; subject 8, neonate): 1.9 µg/mL
- Cmax LD, maximum concentration after loading dose ([3]; subject 8, neonate): 4900 ng/mL
- C24 LD, trough (24 h) concentration after the loading dose ([3]; subject 9, infant): 2.3 µg/mL
- Cmax LD, maximum concentration after loading dose ([3]; subject 9, infant): 7100 ng/mL
- C24 LD, trough (24 h) concentration after the loading dose ([3]; subject 10, infant): 2.4 µg/mL
- Cmax LD, maximum concentration after loading dose ([3]; subject 10, infant): 5000 ng/mL
- C24 LD, trough (24 h) concentration after the loading dose ([3]; subject 11, infant): 1.9 µg/mL
- Cmax LD, maximum concentration after loading dose ([3]; subject 11, infant): 6800 ng/mL
- subjects who experienced at least one adverse event ([4]; eight out of 15 subjects, neonates and infants): 53%
- maximum bilirubin level during study drug administration ([4]; other infant with worsening hyperbilirubinemia, baseline 9.1 mg/dL): 10.4 mg/dL
- metabolism by the cytochrome P450 enzymatic system [5]: not metabolized by the cytochrome P450 enzymatic system
